# Screens deposited in PubChem by Sanford-Burnham Center for Chemical Genomics.
# Hits are enriched below; roughly 2.3% of the tested compounds scored in any of these assays.
# MT1-MMP act inh: MT1-MMP (human) activation inhibition | P50281 | HT1080 RFP-PRO-GFP cells, GFP/RFP ratio fluorescence, overnight; percent of plate control window, DMSO zero | GFP/RFP ratio change, % at 20 µM | 360,000 tested, 0.061% active | AID 651647;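 active = GFP/RFP ratio change of at least 30% with cell ATP level not reduced by more than half and red fluorescence within 50% of control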
#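 Assay system: HT1080 cells carrying an RFP-PRO-GFP reporter | Dosing: Single dose of 20 µM compound, 1% DMSO final | Incubation: Cells overnight before dosing, compound overnight, 37 °C, 5% CO2 | Evaluation: GFP/RFP fluorescence ratio | Control set: DMSO and RFP-L50D-GFP cell wells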
# SKN-1 inh: inhibitors of C. elegans SKN-1; inhibition, % at 21.8 µM; 360,000 tested, 0.49% active; AID 624304; C. elegans VP596 Pgst-4::GFP/RFP ratio, acrylamide-induced, 24 h;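 active = interference check ratio from 0.5 to 1.5 plus GFP to RFP signal ratio inhibition reaching or exceeding a fixed threshold, cut at about 30% in these data, passing the limit was not always enough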
# ATG4B inh: ATG4B (human) cysteine protease inhibition; ATG4B cleavage of LC3-PLA2, NBD-HPC fluorescence, 1 h; AID 504462; 340,000 tested, 0.51% active; Q9Y4P1; inhibition, % at 8.33 µM; in the data active = inhibition above about 40%
# Target sequence (Q9Y4P1 whole entry, looked up): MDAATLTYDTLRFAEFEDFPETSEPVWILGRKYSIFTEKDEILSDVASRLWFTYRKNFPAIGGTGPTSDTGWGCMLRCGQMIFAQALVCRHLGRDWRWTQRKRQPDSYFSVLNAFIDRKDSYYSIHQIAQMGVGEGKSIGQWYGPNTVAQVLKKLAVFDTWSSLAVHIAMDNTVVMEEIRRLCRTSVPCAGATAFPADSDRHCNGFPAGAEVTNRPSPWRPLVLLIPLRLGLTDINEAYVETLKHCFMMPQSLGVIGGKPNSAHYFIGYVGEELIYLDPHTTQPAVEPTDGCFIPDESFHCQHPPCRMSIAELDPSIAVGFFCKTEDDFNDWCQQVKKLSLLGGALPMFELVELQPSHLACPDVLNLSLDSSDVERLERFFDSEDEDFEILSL
# MPTP block: permeability transition pore inhibition | isolated mouse mitochondria, Ca2+ swelling absorbance, 30 min | inhibition, % at 10 µM | 360,000 tested, 1.4% active | AID 602449;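 active = inhibition of 50% or more, scaled per plate between neutral and stimulator controls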;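 also: 0% = DMSO wells given calcium and 100% = 1 mM EGTA wells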
# MPTP counter: membrane potential counter-screen of mitochondrial pore inhibitors; isolated mitochondria, Rhodamine 123 fluorescence; inhibition, % at 10 µM; shares compounds with MPTP block; 5,000 tested, 78% active; in the data active = inhibition above about 22%;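 also: 0% = DMSO vehicle and 100% = positive control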
# MPTP abs DR: MPTP inhibition, dose response swelling confirmation; IC50, µM; 780 tested, 58% active; AID 651561; shares compounds with MPTP block; isolated mitochondria swelling, absorbance; in the data active = IC50 below about 20 µM
# MPTP cs DR: counter-screen for mitochondrial permeability transition pore inhibitors, dose response; IC50, µM; shares compounds with MPTP block; 780 tested, 49% active; isolated mitochondria counterscreen, fluorescence read-out; AID 651564; in the data active = IC50 below about 80 µM
# MT1-MMP conf: validation of inhibitors of human MT1-MMP activation; shares compounds with MT1-MMP act inh; HT1080 RFP-PRO-GFP cells, GFP and RFP fluorescence ratio, overnight; inhibition, % at 20 µM; 200 tested, 10% active; AID 652235;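 active = inhibition of at least 50% in the primary cell screen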
# An asterisk follows results filed as active; i = inactive; / = no result given.
SMILES,MT1-MMP act inh,SKN-1 inh,ATG4B inh,MPTP block,MPTP counter,others
Fc1ccc(C(OCCN2CCCC2)c2ccc(F)cc2)cc1,/,-9,1,-1,/,
c1cc(OCCN2CC2)ccn1,-2,25,-11,-1,/,
COC(=O)C1=C(c2ccccc2OCc2ccccc2)C[C@@H]2CC[C@H]1N2C(=O)NC1CCN(Cc2ccccc2)CC1,-4,9,2,3,/,
Cn1cccc1/C=C1/C(=O)NC(=S)N(Cc2ccc(F)cc2)C1=O,39*,-1,33,7,/,MT1-MMP conf=35
CC(NCc1ccc(Cl)cc1Cl)C(O)c1ccccc1 (stereo not given),3,-1,8,1,/,
O=C1NC(=O)C(=Cc2ccc(-c3ccccc3[N+](=O)[O-])o2)C(=O)N1,4,14,5,51*,47*,
CCOc1cc(C2NCc3ccccc3-n3cccc32)ccc1O (stereo not given),-6,4,7,88*,-8,MPTP abs DR=7.1*;MPTP cs DR=>80
CCCCn1nnnc1C(CCSC)N1CCC2(CC1)C(=O)NCN2c1ccccc1 (stereo not given),-1,1,/,0,/,
C/C(=N\NC(N)=S)C1=CCC2C3CC[C@H]4CC(O)CC[C@]4(C)C3CC[C@]12C (stereo not given in full),-34,13,0,65*,14,MPTP abs DR=18*;MPTP cs DR=22*
COC(=O)C1=C(c2ccc(OC)c(OC)c2)C[C@@H]2CC[C@H]1N2C(=O)N1CCCC1,34*,24,3,-1,/,MT1-MMP conf=3
C[C@]1(O)CCC2C3CC[C@H]4C[C@@H](OC(=O)[C@@H](N)CCCCN)CC[C@]4(C)C3CC[C@@]21C (stereo not given in full),3,4,/,1,/,
COc1ccc(OC)c(CNCCc2ccc(OC)c(OC)c2)c1,-3,-7,2,2,/,
O=c1[nH]c(=S)n(C2CC2)c(O)c1/C=N/Nc1ccccc1,61*,-1,7,-1,/,MT1-MMP conf=4
O=C1NC(=S)NC(=O)C1c1ccccc1,-2,12,0,0,/,
Fc1ccc(C(OCCN2CCN(CCCc3ccccc3)CC2)c2ccc(F)cc2)cc1,-4,-1,7,97*,3,
c1ccc(CCCN2CCN(CCOC(c3ccccc3)c3ccccc3)CC2)cc1,0,-6,4,80*,-2,
CCCCn1nnnc1C(c1cccs1)N1CCC2(CC1)C(=O)NCN2c1ccccc1 (stereo not given),5,11,/,0,/,
CC(C)CCNC(=O)c1cc(C(=O)c2cc(F)ccc2O)cn(CCC(C)C)c1=O,4,-3,-6,53*,-2,MPTP abs DR=i;MPTP cs DR=5.9*
O=c1[nH]c(=S)n(C2CC2)c(O)c1/C=N/Nc1cccc2ccccc12,2,10,1,3,/,
Nc1c2c(nc3sc4c(c13)CCCCC4)CCCC2,3,12,34,88*,80*,
CC1(C)CC(=O)CC(C)(C)N1O,5,8,/,-1,/,
c1ccc2oc(-c3ccc4c(c3)CNCc3cnnn3-4)cc2c1,8,11,/,2,/,
CCC1CN1P(=O)(N1CCCC1)N1CC1CC (stereo not given),2,2,-8,-1,/,
CC(NCc1cccc(Cl)c1Cl)C(O)c1ccccc1 (stereo not given),1,6,-3,72*,-3,MPTP abs DR=>100;MPTP cs DR=>80
Cc1[nH]n(-c2ccccc2)c(=O)c1C(c1ccc([N+](=O)[O-])cc1)c1c(C)[nH]n(-c2ccccc2)c1=O,16,7,2,96*,76*,
